From PubChem
PMI act hi M6P = increases human PMI activity with near-saturating mannose 6-phosphate; 190,000 compounds, 0.34% hits; P34949; activation factor at 20 µM; coupled PMI enzyme assay, resazurin fluorescence, 20 min; hits give high values; 1 = untreated enzyme, 0 = substrate-free blank; AID 1216;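 active = activation factor of 2 or more at 20 µM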
Target sequence (P34949 whole entry, looked up): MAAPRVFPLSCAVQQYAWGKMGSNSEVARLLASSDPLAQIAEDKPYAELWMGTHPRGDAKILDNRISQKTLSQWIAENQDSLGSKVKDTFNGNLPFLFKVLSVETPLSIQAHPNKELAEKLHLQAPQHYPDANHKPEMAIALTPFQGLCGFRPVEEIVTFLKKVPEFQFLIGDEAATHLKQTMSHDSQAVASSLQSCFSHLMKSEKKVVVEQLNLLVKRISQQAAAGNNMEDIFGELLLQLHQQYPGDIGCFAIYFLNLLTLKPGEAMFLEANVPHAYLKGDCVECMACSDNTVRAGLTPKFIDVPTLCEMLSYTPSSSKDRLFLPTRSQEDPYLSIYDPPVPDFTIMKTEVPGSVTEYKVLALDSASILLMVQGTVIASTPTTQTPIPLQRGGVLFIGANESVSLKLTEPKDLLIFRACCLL
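test system = human PMI in coupled enzyme assay | medium = HEPES-buffered pH 7.4 with magnesium and detergent | also added = 1.0 mM mannose-6-phosphate substrate with 0.22 mM NADP+ | compound = 20 µM single dose | times = 20 min incubation at room temperature | measured by = resorufin fluorescence (Ex 544/Em 590 nm) from resazurin via diaphorase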
HCT116 bCat-KO = beta-catenin-lacking colon tumor cell growth suppression. HCT116 beta-catenin knockout viability, CellTiter-Glo, 60 h; hits give low values. viability, % at 10 µM. 140,000 compounds, 1.5% hits;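 active = viability at or under a set limit, the compound median less 4 SD, cut at about 6% in these data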
PMI activator = increases human mannose-6-phosphate isomerase activity | AID 1214 | activation factor at 20 µM | P34949 | purified human PMI, coupled resazurin fluorescence, 20 min; hits give high values; 1 = vehicle control, 0 substrate-free wells | 190,000 compounds, 0.005% hits;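 active = activation factor of 2 or more at 20 µM, relative to plate controls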
HCT116 PTEN-null = PTEN-deleted cell growth suppression | HCT116 PTEN-null viability, CellTiter-Glo, 60 h; hits give low values | viability, % at 10 µM | 140,000 compounds, 1.2% hits;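 active = viability at or below a set limit, 4 SD under the median of all tested compounds, cut at about 3.7% in these data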;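 note: PTEN knockout HCT116 line with beta catenin targeted HCT116 as companion control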
Lmaj promast = inhibitors of Leishmania major promastigote growth; inhibition, % at 10 µM; AID 1063; 200,000 compounds, 9% hits; Leishmania major promastigotes, resazurin fluorescence viability; in the data active = inhibition above about 50%;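 note: promastigotes grown with compound for 44 hours at 28 °C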
Of the large screens only hits and unclear results are named; the others gave an inactive call. A selection: hits, their analogues and other compounds. The true share with any hit is near 9.6%.

Cc1cc(SCC(=O)Nc2c(C)n(C)n(-c3ccccc3)c2=O)n2c(nc3ccccc32)c1C#N	Lmaj promast 86.7 (no result: PMI act hi M6P, HCT116 bCat-KO, PMI activator, HCT116 PTEN-null)
CCN(CC)CCOC(=O)C1c2ccccc2Oc2ccccc21	none
CCN1CCN(c2ccc(S(=O)(=O)N(CC)CC)cc2[N+](=O)[O-])CC1	Lmaj promast 95
CC(OC(=O)CCc1nc2ccccc2c(=O)[nH]1)C(=O)NC1CCCC1 (stereo not drawn)	none
Cc1ccc(C(=O)Nc2ccc(C(=O)N/N=C/c3c[nH]c4ccccc34)cc2)cc1	Lmaj promast 73.2
COC(=O)c1ccc(CSc2nc3ccccc3c(=O)n2Cc2ccco2)o1	Lmaj promast 96.9
COc1cnc(-c2ccccn2)nc1Oc1ccccc1Cl	none
CC1CCCCC1NC(=O)NC(=O)CCl (stereo not drawn)	Lmaj promast 97.6
O=c1c(-c2ccccc2)[n+]([O-])c2ccccc2n1O	none
O=C(Nc1ccccc1)Nc1ccc(F)cc1F	none (no result: HCT116 bCat-KO, HCT116 PTEN-null)
O=C(N/N=C/c1cn(-c2ccccc2)nc1-c1cc2ccccc2o1)c1cccnc1	HCT116 PTEN-null 3.5, Lmaj promast 96.8
O=C(OCC(=O)N1CCN(C(=O)c2ccco2)CC1)c1cc(-c2cccc(Br)c2)nc2ccccc12	none
COc1cc(/C=C/C(=O)N2C(=O)c3cccc(N)c3C2=O)cc(OC)c1OC	HCT116 bCat-KO 4.5
CN1CCCCc2c1nc1ccccc1c2N (tested in a mixture with another compound)	Lmaj promast 92
Cc1[nH]c2ccccc2c1Cc1nnc(SCc2ccccc2)o1	none
Cc1ccc(S(=O)(=O)N2CCN(c3ccc(C(=O)N4CCOCC4)cc3[N+](=O)[O-])CC2)cc1	Lmaj promast 61
CNCCCOc1ccc(C)cc1Br	none
COc1ccccc1NC(=O)Cn1c(=O)n(CCc2c[nH]c3ccccc23)c(=O)c2cccnc21	Lmaj promast 65
COc1ccc2cc3cc(C(=O)NC(C)C)oc3nc2c1	Lmaj promast 89
CCN(CC)S(=O)(=O)c1cccc(NC(=O)c2cncc(Br)c2)c1	Lmaj promast 99 (no result: HCT116 bCat-KO, HCT116 PTEN-null)
O=C(CCCC(=O)N1CCN(c2ccc([N+](=O)[O-])cc2)CC1)c1ccccc1	Lmaj promast 85.9
Cc1ccc(CSC2=NCCN2S(=O)(=O)c2ccccc2)cc1	Lmaj promast 99.5 (no result: HCT116 bCat-KO, HCT116 PTEN-null)
Cc1nn(-c2ccc(Cl)cc2)c(Cl)c1/C=C(\C#N)C(N)=O	none
O=C(CN1CCN(c2ccccn2)CC1)Nc1ccc(Oc2ccccc2)cc1	Lmaj promast 90
Cc1ccc(C)c(/C=N/Nc2ccccn2)c1	none (no result: HCT116 bCat-KO, HCT116 PTEN-null)
CC(C)[C@H](NC(=O)c1ccccc1)C(=O)OCC(=O)/C=C1/N(C)c2ccccc2C1(C)C	none
COC(=O)c1cc(NC(=O)C2CC(=O)NC(=NCc3ccc(OC)cc3)S2)cc(C(=O)OC)c1 (stereo not drawn)	none (no result: HCT116 bCat-KO, HCT116 PTEN-null)
O=C(CCN1CCN(c2ccccc2)CC1)N/N=C/c1ccccc1O	Lmaj promast 98 (no result: HCT116 bCat-KO, HCT116 PTEN-null)
CCOc1ccc2[nH]c(=O)c(CN(Cc3cccs3)C(CC)c3nnnn3C(C)(C)CC)cc2c1 (stereo not drawn)	Lmaj promast 75
CC1CCN(S(=O)(=O)c2cc([N+](=O)[O-])ccc2Cl)CC1	Lmaj promast 55 (no result: HCT116 bCat-KO, HCT116 PTEN-null)
COc1cc2c(cc1OC)C(C)N(C(=S)NC(=O)c1ccccc1)CC2 (stereo not drawn)	none (no result: HCT116 bCat-KO, HCT116 PTEN-null)
O=C1S/C(=C/c2ccc(N3CCOCC3)o2)C(=O)N1Cc1c(F)cccc1Cl	Lmaj promast 85
CC(C)NC(=O)c1cc(=O)n(C)c(=O)n1C	none
CC(NCC(O)COCc1ccc(Cl)cc1)c1ccccc1 (stereo not drawn)	none (no result: HCT116 bCat-KO, HCT116 PTEN-null)
CCSC1=NC2(CCCCC2)Nc2sc3c(c21)CCCC3	Lmaj promast 100.2
COc1ccc(-c2nc3ccccc3c(=O)n2CCOc2cccc(C)c2C)cc1	none
O=C(Nc1ccc2c(c1)Cc1ccccc1-2)c1cccnc1	none (no result: HCT116 bCat-KO, HCT116 PTEN-null)
COc1ccccc1NC(=O)C1=C(C)Nc2nc(-c3cccs3)nn2C1c1cccnc1 (stereo not drawn)	Lmaj promast 97
O=C(O)C1CC=CCC1C(=O)Nc1ccccc1 (stereo not drawn)	none
OC(CNCc1ccccc1)Cn1ccc2ccccc21 (stereo not drawn)	Lmaj promast 96
CCN1C(=O)C(CC(=O)Nc2ccc(OC)cc2)N(Cc2ccco2)C1=S (stereo not drawn)	none
CC/C(=N\NC(=O)c1ccc(-c2ccccc2)cc1)C12CC3CC(CC(C3)C1)C2	Lmaj promast 65
Fc1cc(Cl)ccc1NC(=S)NCCN1CCOCC1	none (no result: HCT116 bCat-KO, HCT116 PTEN-null)
Cc1c(N=C2C=CC(=O)c3ccccc32)c(=O)n(-c2ccccc2)n1C	Lmaj promast 101 (no result: HCT116 bCat-KO, HCT116 PTEN-null)
COc1cc(CNC(C)c2ccccc2)c(Br)cc1OCC(N)=O (stereo not drawn)	none
Cc1cc(C(C)(C)C)oc1C(=O)N(CC(=O)NC1CCCC1)c1c(C)cccc1C	none
COc1ccccc1N1CCN(C(=O)c2ccc3[nH]c4c(c3c2)CC(C)CC4)CC1 (stereo not drawn)	Lmaj promast 99
COc1ccc(NC(=S)N(CCc2c(C)[nH]c3ccc(C)cc23)Cc2cccs2)cc1	Lmaj promast 54.1
C/C(=N\NC(=O)C(N)=O)c1cccc(C(F)(F)F)c1	none (no result: HCT116 bCat-KO, HCT116 PTEN-null)
COc1cc(NS(=O)(=O)c2cc(C)ccc2OC)c(OC)cc1Cl	Lmaj promast 99
O=S(=O)(c1ccc(F)cc1)c1snnc1-c1ccccc1	Lmaj promast 81.1 (no result: HCT116 bCat-KO, HCT116 PTEN-null)
CC1CCN(C(=O)C2CCN(CCCc3ccccc3)CC2)CC1	Lmaj promast 53
CSc1cccc(NC(=S)N2CCC(N(C)C3CCCCCC3)CC2)c1	Lmaj promast 88.3 (no result: HCT116 bCat-KO, HCT116 PTEN-null)
COc1ccc(C(=O)CSc2nnc(-c3ccc(S(=O)(=O)N4CCOCC4)cc3)o2)cc1	none
COc1ccc(CN2CCN(S(=O)(=O)c3ccc(C)cc3)CC2)cc1Br	Lmaj promast 67.7
Cc1ccc(C(=O)OCc2nnc(-c3ccc(Br)cc3)o2)cc1	none (no result: HCT116 bCat-KO, HCT116 PTEN-null)
O=C1CN(c2nc(-c3cccs3)nc3sc4c(c23)CCCC4)CCN1	PMI act hi M6P 2.2, Lmaj promast 76 (no result: HCT116 bCat-KO, HCT116 PTEN-null)
Cc1cccc(NC(=S)NCC(C)CSc2ccc(Cl)cc2)c1 (stereo not drawn)	Lmaj promast 86 (no result: HCT116 bCat-KO, HCT116 PTEN-null)
CCOC(=O)Cn1nnnc1C(CC)N(Cc1cccs1)Cc1cc2cc(C)ccc2[nH]c1=O (stereo not drawn)	Lmaj promast 95
O=C(/C=C/c1ccccc1)NNc1ccc(Cl)cc1	PMI act hi M6P 2.7, Lmaj promast 99 (no result: HCT116 bCat-KO, HCT116 PTEN-null)
Cn1c(=O)[nH]c(=O)c2[nH]c(N(Cc3ccccc3)Cc3ccccc3)nc21	none
CCCN1C(=O)/C(=C\c2ccncc2)SC1=Nc1ccccc1	none
N=C1/C(=C/c2cccn2Cc2ccc(Cl)cc2)C(=O)N=C2SC=CN12	none
CC1CC(=O)C(C2c3ccccc3CCN2C(=O)CCl)C(=O)C1 (stereo not drawn)	Lmaj promast 51
CCN(CC)S(=O)(=O)c1ccc2c(c1)nc(CCC(=O)OCC(=O)Nc1c(F)cccc1F)n2C	none
COc1ccc(C(=O)N2CCN(C3CCC(c4ccccc4)CC3)CC2)cc1OC (stereo not drawn)	Lmaj promast 88
CCCN1C2CCCC1CC(NC(=S)Nc1ccc(OC)cc1)C2 (stereo not drawn)	none (no result: HCT116 bCat-KO, HCT116 PTEN-null)
CCCCN1C(=O)NC(NC(=O)c2ccco2)(C(F)(F)F)C1=O (stereo not drawn)	none
